Screening results: PubChem BioAssay, several laboratories
Sampled rows, rich in hits. Any-hit rate of the full collection: about 1.5%.
NR2E3 ag-1: human photoreceptor-specific nuclear receptor agonism; CHO-S Gal4-NCOR/VP16-NR2E3 two-hybrid, luciferase; 360,000 compounds, 0.35% hits; inhibition of corepressor binding, % at 3.98 µM; Q9Y5X4;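 active = inhibition above the mean of all tested compounds plus 3 SD, cut at about 70% in these data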;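 also: 0% = DMSO with NR2E3 transfected cells and 100% = cells lacking NR2E3 construct; higher means lower luciferase signal from less NR2E3 corepressor binding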
Target sequence (Q9Y5X4 whole entry, looked up, the tested form may be a part): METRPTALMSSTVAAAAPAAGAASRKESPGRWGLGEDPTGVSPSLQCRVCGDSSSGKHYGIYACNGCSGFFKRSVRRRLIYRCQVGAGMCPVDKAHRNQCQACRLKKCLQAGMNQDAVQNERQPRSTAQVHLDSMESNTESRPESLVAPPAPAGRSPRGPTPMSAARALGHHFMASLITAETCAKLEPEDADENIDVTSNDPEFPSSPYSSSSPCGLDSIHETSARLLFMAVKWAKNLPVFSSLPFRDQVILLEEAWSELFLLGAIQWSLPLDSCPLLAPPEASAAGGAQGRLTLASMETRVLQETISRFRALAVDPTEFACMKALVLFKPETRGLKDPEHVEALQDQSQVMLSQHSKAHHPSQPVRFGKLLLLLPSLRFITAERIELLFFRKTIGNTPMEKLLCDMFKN
PG9 binder: PG9 antibody binding by small molecule | TR-FRET gp120-PG9 antibody binding | inhibition, % at 6.7 µM | 360,000 compounds, 0.43% hits; in the data active = inhibition above about 8.5%
NR1D1 modulator: Rev-erb alpha (human) modulation; P20393; Rev-erbα–FITC-DNA binding, fluorescence polarization, 90 min; activity, % at 10 µM; 370,000 compounds, 0.79% hits; AID 1259318;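 active = activity above about 14%, limit read from the data; passing the limit was not always enough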;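 also: 0% = DMSO wells with 35 nM protein and 100% = DMSO wells with 750 nM protein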
NR2E3 ag-2: agonists of human nuclear receptor NR2E3. GST-NR2E3/biotin-RetCOR TR-FRET, 1536-well. inhibition of corepressor binding, % at 4.78 µM. 320,000 compounds, 0.12% hits. AID 2300;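 active = percent inhibition above the cutoff of mean plus 3 SD of all tested compounds, set per screening campaign, cut at about 20% in these data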;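 also: 0% = DMSO wells and 100% = biotin wells as full block of FRET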
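Format: 1536-well format; test system: GST-NR2E3 and biotin-RetCOR proteins; read-out basis: percent inhibition of TR-FRET ratio; timing: 5 h incubation at 4 °C; detection: time-resolved FRET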
NR2E3 ag conf: confirmation of human NR2E3 agonists. inhibition, % at 3.98 µM. shares compounds with NR2E3 ag-1. 2,300 compounds, 51% hits. CHO-S mammalian two-hybrid NR2E3-NCOR, luciferase luminescence;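 active = average inhibition above a cutoff equal to the mean inhibition of all tested compounds plus one SD, cut at about 70% in these data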;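 also: 0% = DMSO in NR2E3 cells and 100% = DMSO in cells lacking NR2E3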
VP16 counter: GAL4-VP16 reporter inhibition in NR2E3 agonist counterscreen; 2,300 compounds, 29% hits; shares compounds with NR2E3 ag-1; inhibition, % at 3.98 µM; CHO-S GAL4-VP16 luciferase reporter, luminescence;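 active = mean inhibition above a cutoff equal to the average over all tested compounds plus one standard deviation, cut at about 70% in these data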;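 also: luciferase from a UAS reporter driven by GAL4-VP16 transactivation; 0% = DMSO with VP16-transfected cells and 100% = DMSO with cells lacking VP16; higher means less reporter light so more repression of VP16 activity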
PG9 bind confirm: confirmation of small molecules binding HIV-1 gp120 antibody PG9 | shares compounds with PG9 binder | TR-FRET PG9 antibody binding, biochemical | inhibition, % at 6.7 µM | 1,500 compounds, 90% hits | AID 651571; in the data active = inhibition above about 9%
PGV04 counter: binds control antibody PGV04 in PG9 binder counter-screen; shares compounds with PG9 binder; TR-FRET PGV04 antibody-gp120 binding, biochemical; inhibition, % at 6.7 µM; 1,500 compounds, 95% hits; in the data active = inhibition above about 9.5%
NR1D1 mod conf: Rev-erb alpha (human) modulation, hit confirmation; activation, % at 25 µM; 3,000 compounds, 61% hits; Rev-erb alpha FITC-DNA binding, fluorescence polarization, 90 min; AID 1259319; shares compounds with NR1D1 modulator;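 active = activation at or above a set limit, or at least 3 SD above the negative control mean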;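 also: 0% = 35 nM protein with DMSO and 100% = 750 nM protein high control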
RORg counter: counter-screen for Rev-erb alpha modulators: RORgamma DNA binding; AID 1259320; 910 compounds, 8% hits; purified RORgamma protein-FITC-DNA binding, fluorescence polarization; IC50, µM; shares compounds with NR1D1 modulator;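 active = Compounds whose fitted half-maximal concentration for disrupting protein-DNA binding is below 10 micromolar; the record names Rev-erb in its text, so the target is in doubt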
An asterisk follows results filed as active; / = not tested or not shown.

SMILES | NR2E3 ag-1 | PG9 binder | NR1D1 modulator | NR2E3 ag-2 | NR1D1 mod conf | others
O=C(Nc1ccc(Br)cc1)c1cc(Br)cc(Br)c1O | / | / | -2 | / | /
O=[N+]([O-])c1ccc(N2CCCCCC2)c2nonc12 | -12 | -4 | 56* | -1 | 49* | RORg counter=4.1*
CN1CC(CNC(=O)OCc2ccccc2)CC2c3cccc4c3c(cn4C)CC21 (stereo unspecified) | / | / | 6 | / | /
CSCCC(c1nnnn1-c1ccc2c(c1)OCCO2)N1CCC(n2c(=O)[nH]c3ccccc32)CC1 (stereo unspecified) | 54 | -3 | 1 | / | / | NR2E3 ag conf=30;VP16 counter=6
O=c1[nH]c(=S)n(Cc2ccc(F)cc2)c(O)c1C=NCc1ccc2c(c1)OCO2 | -15 | 1 | 25* | 0 | 12
C=C1CC2C(CC[C@]3(C)C(=O)CCC23)[C@@]2(C)C=CC(=O)C=C12 (stereo partly specified) | / | / | -1 | / | /
CN(c1ccc(O)cc1)c1ccc([N+](=O)[O-])c2nonc12 | -1 | -7 | 25* | / | 30* | RORg counter=>40
O=c1[nH]c(=S)[nH]c(O)c1N=Nc1ccc2c(c1)OCCO2 | -80 | -13 | 30* | -2 | 25*
CCC1(CC)C(=O)NC(=O)NC1=O | / | / | -2 | / | /
O=C(Cn1cc(C(=O)c2ccccc2F)c2ccccc21)NCc1ccco1 | -1 | 17* | 1 | 8 | / | PG9 bind confirm=15*;PGV04 counter=37*
Cc1cc2c(C(F)(F)F)cc(=O)oc2c2c1NCCC2 | -9 | 3 | 17* | 2 | 17*
O=[N+]([O-])c1ccc(N2CCOCC2)c2cccnc12 | -9 | -2 | 5 | -2 | /
Cc1ccc(OC(=O)N(C)C[C@@H]2OCc3cnnn3CCCC(=O)N([C@@H](C)CO)C[C@@H]2C)cc1 | 1 | -3 | -4 | / | /
O=c1[nH]c2ccccc2n1C1CCN(C(c2ccccc2)c2nnnn2-c2ccc3c(c2)OCCO3)CC1 (stereo unspecified) | 17 | 0 | 8 | / | /
O=[N+]([O-])c1ccc(N2CCCCC2)c2ncccc12 | -44 | -2 | 10 | 2 | /
O=C(NC(=O)c1c(F)cccc1F)Nc1cc(Cl)c(OC(F)(F)C(F)C(F)(F)F)cc1Cl (stereo unspecified) | / | / | 3 | / | /
Cc1ccccc1N1C(=O)NC(=O)/C(=C/c2ccc(N3CCOCC3)o2)C1=O | 22 | -4 | 17 | 2 | /
O=c1c(C=NCc2cccs2)c(O)n(C2CCCCC2)c(=O)n1C1CCCCC1 | -6 | 0 | 63* | 0 | 2
C[N+]12CCC(CC1)C(OC(=O)C(O)(c1ccccc1)c1ccccc1)C2 (stereo unspecified) | 1 | 0 | -7 | 2 | /
CCCCOCCCN1C(C)=CC(=C2C(=O)NC(=S)NC2=O)C=C1C | -25 | -1 | 41* | 0 | -2
Cc1ccc(-c2cc(-c3ccc(C)cc3)[n+](-c3ccccc3)c(-c3ccc(C)cc3)c2)cc1 | 100* | / | / | 2 | / | NR2E3 ag conf=100*;VP16 counter=96*
CC(C)(C)c1cc(C=C(C#N)C#N)cc(C(C)(C)C)c1O | 92* | -2 | 4 | 0 | / | NR2E3 ag conf=86*;VP16 counter=89*
CN1C(=O)C(=Cc2ccc(N3CCOCC3)o2)C(=O)N(C)C1=O | -27 | -9 | 41* | -1 | 44* | RORg counter=>40
CN(C)CCN=Cc1c(O)n(Cc2ccc3c(c2)OCO3)c(=S)[nH]c1=O | -8 | 0 | 4 | -2 | /
CC1=C(O)C(=O)C=C2C1=CC=C1C2(C)CCC2(C)C3CC(C)(C(=O)O)CCC3(C)CCC12C (stereo unspecified) | 99* | 1 | -10 | / | / | NR2E3 ag conf=95*;VP16 counter=77*
SMILES | NR2E3 ag-1 | PG9 binder | NR1D1 modulator | NR2E3 ag-2 | NR1D1 mod conf | others
O=C1NC(=O)N(c2ccc3c(c2)OCO3)C(=O)/C1=C\c1ccc(N2CCCCC2)o1 | -3 | -8 | 26* | 0 | 26*
COc1ccc(-n2c(=S)[nH]c3ccc(C)cc3c2=O)cc1 | -11 | 41* | 52* | / | 19* | PG9 bind confirm=35*;PGV04 counter=39*
N#CC1c2ccccc2-n2nncc2CN1Cc1cc(Cl)cc(Cl)c1 (stereo unspecified) | 88* | 1 | 1 | / | / | NR2E3 ag conf=79*;VP16 counter=71*
O1[As]2O[As]3O[As]1O[As](O2)O3 | / | / | -8 | / | /
COC(=O)Cn1cc(C=C2C(=O)N(C)C(=O)N(C)C2=O)c2ccccc21 | / | 24* | -1 | 3 | / | PG9 bind confirm=39*;PGV04 counter=53*
O=[N+]([O-])c1ccc(N2CCOCC2)c2c1no[n+]2[O-] | 58 | -4 | 15 | / | / | NR2E3 ag conf=59;VP16 counter=56
Nc1ccc2ccc3cccc[n+]3c2c1 | -54 | 2 | 127* | 7 | 105* | RORg counter=>40
CC(C)(C)n1nnnc1C1CN=C(c2ccccc2)c2ccccc2N1 (stereo unspecified) | / | / | -1 | / | /
CCCCOC(=O)COc1cc(C)cc2oc(=O)c3c(c12)CCC3 | -11 | -2 | 26* | 2 | 13
CCN(CC)C(=O)c1ccc(NC(=O)c2cccc(S(=O)(=O)N3CCN(Cc4ccccc4)CC3)c2)cc1 | 57 | -2 | -1 | -2 | / | NR2E3 ag conf=54;VP16 counter=52
COc1ccc(N=Nc2c(O)[nH]c(=S)[nH]c2=O)cc1 | -71 | -12 | 27* | -6 | 19*
O=c1[nH]c2ccccc2n1C1CCN(C(c2ccccc2OC(F)(F)F)c2nnnn2-c2ccc3c(c2)OCCO3)CC1 (stereo unspecified) | 61 | -2 | 11 | / | / | NR2E3 ag conf=54;VP16 counter=14
O=[N+]([O-])c1ccc(NCc2ccccc2)c2nonc12 | / | -3 | 38* | 3 | 52* | RORg counter=4.1*
C[C@H](N)[C@H](O)c1ccc(O)c(O)c1 | / | / | -33 | / | /
CN1C(=O)C(=Cc2ccc(N3CCCCCC3)o2)C(=O)N(C)C1=S | -25 | -3 | 39* | 0 | 60* | RORg counter=>40
CC12CCC(C(Br)C1=O)C2(C)C (stereo unspecified) | / | / | 1 | / | /
O=c1[nH]sc2cc(F)ccc12 | 50 | 3 | 3 | / | / | NR2E3 ag conf=18;VP16 counter=-10
COc1cccc(/C=C2\N=C(c3cncc(Br)c3)OC2=O)c1 | -9 | 0 | 9 | -1 | /
O=C1Nc2ccccc2/C1=C/c1cnc[nH]1 | 48 | -10 | 4 | -9 | / | NR2E3 ag conf=26;VP16 counter=-1
Cc1ccccc1-n1c(CF)nc2ccc(N)cc2c1=O | / | / | -1 | / | /
CNc1ccc(C(=O)CC(O)CCC(C)C2OC(=O)CC(O)CC(=O)CC(O)CC(O)CC(O)CC(O)CC3(O)CC(O)C(C(=O)OC)C(CC(O[C@@H]4O[C@H](C)[C@@H](O)[C@H](N)[C@@H]4O)/C=C/C=C/C=C/C=C/C=C/C=C/C=C/C2C)O3)cc1 (stereo partly specified) | / | / | 6 | / | /
Cn1cc(Br)c(C(=O)Nc2ccc3c(C(F)(F)F)cc(=O)oc3c2)n1 | -16 | 0 | 15* | / | 3
